From article PMC6828556 (Biochemical pharmacology, 2017)
Blank lines part the entries; values can stand above or below the molecule they belong to.

Columns and labels:
human 11β-HSD1 = human 11β-HSD1 (Homo sapiens, UniProt P28845); type: biochemical; details: for inhibition at 20 µM: read-out: inhibition of 11β-HSD1 enzyme activity; for activity against 11β-HSD1 (in words): HEK-293 lysates, recombinant human enzyme
How it was run: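 Lysates of HEK-293 cells stably co-expressing human 11β-HSD1 and H6PDH (HHH7 clone) were incubated 10 min at 37°C with 200 nM radiolabeled cortisone, 500 μM NADPH and test compound or DMSO vehicle (max 0.1%). Reactions were stopped with excess unlabeled cortisone/cortisol, giving about 20–25% conversion. Steroids were separated by TLC (chloroform:methanol 9:1) and counted by scintillation. Activity was normalized to vehicle; mean ± SD, ≥3 independent experiments. IC50 was skipped when residual activity at 20 μM exceeded 40%.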

11β-HSD2 [1] = target: T1, 11β-HSD2 (Homo sapiens, UniProt P80365); assay: 11β-HSD2 activity in lysates of HEK-293 cells stably expressing human 11β-HSD2; type: biochemical; details: for residual 11β-HSD2 activity: 20 μM test substance; for inhibition at 20 µM: read-out: inhibition of 11β-HSD2 enzyme activity; for IC25 for 11β-HSD2: as determined in HEK-293 cell lysates
T1 sequence (P80365 1-405): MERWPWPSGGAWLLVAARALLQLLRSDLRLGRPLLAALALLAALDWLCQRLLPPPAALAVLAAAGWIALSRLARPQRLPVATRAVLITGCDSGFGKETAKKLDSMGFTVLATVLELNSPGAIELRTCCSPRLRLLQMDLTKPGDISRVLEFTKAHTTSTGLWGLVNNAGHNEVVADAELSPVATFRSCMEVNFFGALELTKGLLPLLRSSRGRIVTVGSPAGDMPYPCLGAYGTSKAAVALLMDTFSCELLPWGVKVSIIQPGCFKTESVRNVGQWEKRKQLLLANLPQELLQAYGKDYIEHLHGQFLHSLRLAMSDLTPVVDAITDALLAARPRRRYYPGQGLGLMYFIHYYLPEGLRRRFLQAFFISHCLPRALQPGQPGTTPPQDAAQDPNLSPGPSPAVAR
How it was run: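 Reactions were stopped with excess unlabeled cortisone/cortisol, giving about 20–25% conversion. Products were separated by TLC (chloroform:methanol 9:1) and counted by scintillation. Activity was normalized to vehicle; mean ± SD, ≥3 independent experiments.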

human 17β-HSD2 = target: T2, human 17β-HSD2 (Homo sapiens, UniProt P37059); assay: 17β-HSD2 activity in lysates of transiently transfected HEK-293 cells; type: biochemical; details: HEK-293 lysates, 200 nM estradiol; data not shown
T2 sequence (P37059 1-387): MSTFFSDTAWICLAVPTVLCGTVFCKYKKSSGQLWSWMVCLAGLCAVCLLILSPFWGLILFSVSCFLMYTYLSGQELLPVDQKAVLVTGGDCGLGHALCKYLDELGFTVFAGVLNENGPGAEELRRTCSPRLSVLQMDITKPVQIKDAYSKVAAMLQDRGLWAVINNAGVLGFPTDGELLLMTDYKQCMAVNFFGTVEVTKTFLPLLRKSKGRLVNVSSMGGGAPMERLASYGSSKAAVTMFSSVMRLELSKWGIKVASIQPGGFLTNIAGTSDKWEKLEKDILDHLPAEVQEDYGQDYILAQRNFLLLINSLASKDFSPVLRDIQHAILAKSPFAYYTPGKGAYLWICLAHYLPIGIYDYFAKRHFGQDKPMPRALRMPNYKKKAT
How it was run: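 Lysates of HEK-293 cells transiently expressing human 17β-HSD2 were incubated for 10 min at 37°C with 200 nM estradiol (containing 50 nCi [2,4,6,7-3H]-estradiol), 500 μM NAD+ and test compound or DMSO vehicle. Steroids were separated by TLC, with conversion quantified by scintillation counting. Results were normalized to the vehicle control. Data are mean ± SD from at least three independent experiments.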

human 17β-HSD1 = target: T3, human 17β-HSD1 (Homo sapiens, UniProt P14061); assay: 17β-HSD1 activity in lysates of transiently transfected HEK-293 cells; type: biochemical; details: HEK-293 lysates, 200 nM estrone; data not shown
T3 sequence (P14061 1-328): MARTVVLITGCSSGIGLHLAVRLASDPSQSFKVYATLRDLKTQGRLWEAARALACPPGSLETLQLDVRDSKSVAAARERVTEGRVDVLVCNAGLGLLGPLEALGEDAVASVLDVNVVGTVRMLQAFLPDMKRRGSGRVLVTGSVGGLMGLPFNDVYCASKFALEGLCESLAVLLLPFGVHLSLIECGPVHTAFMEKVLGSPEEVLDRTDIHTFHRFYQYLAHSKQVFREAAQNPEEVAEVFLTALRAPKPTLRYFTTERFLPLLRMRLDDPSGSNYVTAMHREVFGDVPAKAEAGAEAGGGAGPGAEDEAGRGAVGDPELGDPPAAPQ
How it was run: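 Lysates of HEK-293 cells transiently expressing human 17β-HSD1 were incubated for 10 min at 37°C with 200 nM estrone (containing 50 nCi [2,4,6,7-3H]-estrone), 500 μM NADPH and test compound or DMSO vehicle. Steroids were separated by TLC, and substrate conversion was measured by scintillation counting. Activity was normalized to the vehicle control. Data are mean ± SD from at least three independent experiments.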

11β-HSD2 [2] = target: T1, 11β-HSD2; assay: 11β-HSD2 activity in intact SW-620 cells; type: cell-based
How it was run: (§1)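 Cells were grown in DMEM with 10% FBS (SW-620 passages 11–15, MCF-7 passages 19–27) and seeded at 100 000 (SW-620) or 50 000 (MCF-7) per well. After 24 h, medium was replaced by steroid- and serum-free DMEM with vehicle or inhibitor plus radiolabeled cortisol (10 nCi; 50 nM final). Incubation was at 37°C for 4 h (SW-620) or 5 h (MCF-7). Conversion was read by TLC and scintillation counting.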

11β-HSD2 [3] = target: T1, 11β-HSD2; type: biochemical; details: preincubation 0, 5, 20 min at 4°C or 10 min followed by dilution
How it was run: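 Lysates of HEK-293 cells expressing human 11β-HSD2 were preincubated with test compound for 0, 5 or 20 min at 4°C before activity measurement. Alternatively, lysates were preincubated 10 min with compound, then diluted 1:2 or 1:4 before measuring 11β-HSD2 activity (radiolabeled cortisol, NAD+, TLC/scintillation). Data were normalized to DMSO control; mean ± SD, ≥3 independent experiments.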

[4] = cited from earlier work
[5] = first trimester exposure, 229 women, 50-800 mg daily, prospective cohort; cited from earlier work
11β-HSD2 [6] = target: T1, 11β-HSD2; assay: 11β-HSD2 activity in intact MCF-7 cells; type: cell-based
How it was run: as §1

[7] = predominately to albumin; cited from earlier work
11β-HSD1 = details: cited from earlier work
11β-HSD2 [8] = details: cited from earlier work

Chain of human 11β-HSD1 (P28845 whole entry): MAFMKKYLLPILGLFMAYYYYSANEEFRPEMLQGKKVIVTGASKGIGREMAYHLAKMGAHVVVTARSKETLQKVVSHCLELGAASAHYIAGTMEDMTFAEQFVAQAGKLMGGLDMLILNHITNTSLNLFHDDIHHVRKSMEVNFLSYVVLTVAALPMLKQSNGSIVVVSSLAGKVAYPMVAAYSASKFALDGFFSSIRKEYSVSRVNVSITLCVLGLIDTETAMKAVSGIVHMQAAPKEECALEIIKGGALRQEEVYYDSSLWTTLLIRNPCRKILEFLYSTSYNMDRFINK

Structure (SMILES): Clc1ccc(CCC(Cn2ccnc2)Sc2c(Cl)cccc2Cl)cc1 (centres unmarked) [butoconazole]
- inhibition at 20 µM (human 11β-HSD1): ≥ 50%
- residual 11β-HSD2 activity (11β-HSD2 [1]; HEK-293 lysates): 44%

Structure (SMILES): CCN(CC)Cc1cc(Nc2ccnc3cc(Cl)ccc23)ccc1O [amodiaquine]
- inhibition at 20 µM (human 11β-HSD1): < 40%
- inhibition at 20 µM (11β-HSD2 [1]): < 40%

Structure (SMILES): Cc1onc(-c2ccccc2Cl)c1C(=O)N[C@@H]1C(=O)N2[C@@H]1SC(C)(C)[C@@H]2C(=O)O [cloxacillin]
- inhibition at 20 µM (human 11β-HSD1): < 40%
- inhibition at 20 µM (11β-HSD2 [1]): < 40%

Structure (SMILES): CCCSc1ccc2nc(NC(=O)OC)[nH]c2c1 [Albendazole]
- activity against 11β-HSD1 (in words) (human 11β-HSD1): inactive
- activity against 11β-HSD2 (in words) (11β-HSD2 [1]; HEK-293 lysates, recombinant human enzyme): inactive

Structure (SMILES): CCC[C@@H]1C[C@@H](C(=O)N[C@@H]([C@H]2O[C@H](SC)[C@H](O)[C@@H](O)[C@H]2O)[C@H](C)Cl)N(C)C1 [clindamycin]
- inhibition at 20 µM (human 11β-HSD1): < 40%
- inhibition at 20 µM (11β-HSD2 [1]): < 40%

Structure (SMILES): CC(C)(C)C(=O)C(Oc1ccc(Cl)cc1)n1cncn1 (centres unmarked) [triadimefon]
- IC50 (11β-HSD1; read-out: IC50 as competitive inhibitor of 11β-HSD1): 15000 nM
- Km (11β-HSD1; read-out: Km as substrate of 11β-HSD1): 3.5 µM

Structure (SMILES): CCN(CC)CCCC(C)Nc1ccnc2cc(Cl)ccc12 (centres unmarked) [chloroquine]
- inhibition at 20 µM (human 11β-HSD1): < 40%
- inhibition at 20 µM (11β-HSD2 [1]): < 40%

Structure (SMILES): CC(O)C(C)n1ncn(-c2ccc(N3CCN(c4ccc(OCC5COC(Cn6cncn6)(c6ccc(Cl)cc6Cl)O5)cc4)CC3)cc2)c1=O (centres unmarked) [OHI, hydroxyitraconazole]
- inhibition of 17β-HSD2 activity (human 17β-HSD2): None of the compounds inhibited 17β-HSD1 or 17β-HSD2 activity
- IC50 (11β-HSD2 [1]): 223 ± 31 nM
- inhibition of human 11β-HSD2 (in words) (11β-HSD2 [1]; 5 μM, HEK-293 lysates, 200 nM cortisol): complete inhibition
- plasma protein binding [7]: 99.6%
- inhibition of 17β-HSD1 activity (human 17β-HSD1): None of the compounds inhibited 17β-HSD1 or 17β-HSD2 activity
- IC50 (11β-HSD2 [2]): 820 ± 180 nM
- irreversible 11β-HSD2 inhibition (11β-HSD2 [3]): excluded
- IC50 (11β-HSD2 [6]): 680 ± 200 nM

Structure (SMILES): Cc1onc(-c2c(F)cccc2Cl)c1C(=O)N[C@@H]1C(=O)N2[C@@H]1SC(C)(C)[C@@H]2C(=O)O [flucloxacillin]
- inhibition at 20 µM (human 11β-HSD1): < 40%
- inhibition at 20 µM (11β-HSD2 [1]): < 40%

Structure (SMILES): CC(=O)N1CCN(c2ccc(OCC3COC(Cn4ccnc4)(c4ccc(Cl)cc4Cl)O3)cc2)CC1 (centres unmarked) [Ketoconazole]
- inhibitory effect toward 11β-HSD2 (in words) (11β-HSD2 [8]): weak inhibitory effects
- inhibitory effect toward 11β-HSD1 (in words) (11β-HSD1): weak inhibitory effects

Further lines, with some results ahead:

- activity against 11β-HSD1 (in words) (human 11β-HSD1): inactivity towards 11β-HSD1
- IC50 (11β-HSD2 [1]): 139 ± 14 nM
- IC25 for 11β-HSD2 (11β-HSD2 [1]): 78 nM
- IC50 (11β-HSD2 [2]): 1070 ± 290 nM
- irreversible 11β-HSD2 inhibition (11β-HSD2 [3]): excluded
- IC50 (11β-HSD2 [6]): 1190 ± 240 nM
Structure (SMILES): CCC(C)n1ncn(-c2ccc(N3CCN(c4ccc(OCC5COC(Cn6cncn6)(c6ccc(Cl)cc6Cl)O5)cc4)CC3)cc2)c1=O (centres unmarked) [itraconazole]
- inhibition of 17β-HSD2 activity (human 17β-HSD2): None of the compounds inhibited 17β-HSD1 or 17β-HSD2 activity
- inhibition of 17β-HSD1 activity (human 17β-HSD1): None of the compounds inhibited 17β-HSD1 or 17β-HSD2 activity
- concentration in fat tissue relative to plasma ([4]; fat tissue): approximately 17 fold
- duration of treatment needed to reach plasma steady-state levels ([4]; human plasma): 15 days
- concentration in lung, liver, muscle and kidney relative to plasma ([4]; lung, liver, muscle and kidney): 2-3 fold
- rate of malformations compared to the control [5]: no difference

- inhibition at 20 µM (human 11β-HSD1): ≥ 50%
- residual 11β-HSD2 activity (11β-HSD2 [1]; HEK-293 lysates): 50%
Structure (SMILES): Clc1ccc(C(Cn2ccnc2)OCc2ccsc2Cl)c(Cl)c1 (centres unmarked) [tioconazole]

- inhibition at 20 µM (human 11β-HSD1): < 40%
- inhibition at 20 µM (11β-HSD2 [1]): < 40%
Structure (SMILES): CC(=O)O[C@H]1C[C@@]2(C)[C@@H](C[C@@H](O)[C@H]3[C@@]4(C)CC[C@@H](O)[C@@H](C)[C@@H]4CC[C@@]32C)/C1=C(\CCC=C(C)C)C(=O)O [fusidic acid]

- activity against 11β-HSD1 (in words) (human 11β-HSD1): inactivity towards 11β-HSD1
- IC50 (11β-HSD2 [1]): 460 ± 98 nM
- IC25 for 11β-HSD2 (11β-HSD2 [1]): 237 nM
- residual 11β-HSD2 activity (11β-HSD2 [2]; SW-620 cells, 5 μM): approximately 60%
- irreversible 11β-HSD2 inhibition (11β-HSD2 [3]): excluded
- residual 11β-HSD2 activity (11β-HSD2 [6]; MCF-7 cells, 5 μM): ~40%
Structure (SMILES): CC[C@@H]([C@H](C)O)n1ncn(-c2ccc(N3CCN(c4ccc(OC[C@@H]5CO[C@@](Cn6cncn6)(c6ccc(F)cc6F)C5)cc4)CC3)cc2)c1=O [posaconazole]
- inhibition of 17β-HSD2 activity (human 17β-HSD2): None of the compounds inhibited 17β-HSD1 or 17β-HSD2 activity
- plasma protein binding [7]: ≥ 98%
- inhibition of 17β-HSD1 activity (human 17β-HSD1): None of the compounds inhibited 17β-HSD1 or 17β-HSD2 activity
- concentration in pulmonary alveolar cells compared with plasma ([4]; pulmonary alveolar cells): 31-42 fold

- inhibition at 20 µM (human 11β-HSD1): < 40%
- inhibition at 20 µM (11β-HSD2 [1]): < 40%
Structure (SMILES): CCC[C@@H]1C[C@@H](C(=O)N[C@@H]([C@H]2O[C@H](SC)[C@H](O)[C@@H](O)[C@H]2O)[C@@H](C)O)N(C)C1 [lincomycin]

- inhibition at 20 µM (human 11β-HSD1): < 40%
- inhibition at 20 µM (11β-HSD2 [1]): < 40%
Structure (SMILES): CCCN(CCC)S(=O)(=O)c1ccc(C(=O)O)cc1 [probenecid]

- inhibition at 20 µM (human 11β-HSD1): < 40%
- inhibition at 20 µM (11β-HSD2 [1]): < 40%
Structure (SMILES): N=C(N)c1ccc(OCCCCCOc2ccc(C(=N)N)cc2)cc1 [pentamidine]

- inhibition at 20 µM (human 11β-HSD1): ≥ 50%
- residual 11β-HSD2 activity (11β-HSD2 [1]; HEK-293 lysates): 61%
Structure (SMILES): Clc1ccc(C(Cn2ccnc2)OCc2csc3c(Cl)cccc23)c(Cl)c1 (centres unmarked) [sertaconazole]

- inhibition at 20 µM (human 11β-HSD1): < 40%
- inhibition at 20 µM (11β-HSD2 [1]): < 40%
Structure (SMILES): CCOc1ccc2ccccc2c1C(=O)N[C@@H]1C(=O)N2[C@@H]1SC(C)(C)[C@@H]2C(=O)O [nafcillin]
